According to ChEMBL document CHEMBL4602718, “Mechanism of Action of an EPAC1-Selective Competitive Partial Agonist” (J Med Chem, 2020):
One block for each compound: values may come before it. Activity calls are given as the source filed them. The calls are words filed in the database; no cut-off is given here.

Assays:
[1] = biological target: T1, Rap guanine nucleotide exchange factor 3 (Homo sapiens) (UniProt O95398); experiment: Binding affinity to GST-tagged human EPAC1 CNBD (149 to 318 residues)expressed in Escherichia coli BL21 (DE3) assessed as binding to R279 Guanidinium residue by guanidinium HSQC NMR spectroscopy
T1 sequence (whole entry): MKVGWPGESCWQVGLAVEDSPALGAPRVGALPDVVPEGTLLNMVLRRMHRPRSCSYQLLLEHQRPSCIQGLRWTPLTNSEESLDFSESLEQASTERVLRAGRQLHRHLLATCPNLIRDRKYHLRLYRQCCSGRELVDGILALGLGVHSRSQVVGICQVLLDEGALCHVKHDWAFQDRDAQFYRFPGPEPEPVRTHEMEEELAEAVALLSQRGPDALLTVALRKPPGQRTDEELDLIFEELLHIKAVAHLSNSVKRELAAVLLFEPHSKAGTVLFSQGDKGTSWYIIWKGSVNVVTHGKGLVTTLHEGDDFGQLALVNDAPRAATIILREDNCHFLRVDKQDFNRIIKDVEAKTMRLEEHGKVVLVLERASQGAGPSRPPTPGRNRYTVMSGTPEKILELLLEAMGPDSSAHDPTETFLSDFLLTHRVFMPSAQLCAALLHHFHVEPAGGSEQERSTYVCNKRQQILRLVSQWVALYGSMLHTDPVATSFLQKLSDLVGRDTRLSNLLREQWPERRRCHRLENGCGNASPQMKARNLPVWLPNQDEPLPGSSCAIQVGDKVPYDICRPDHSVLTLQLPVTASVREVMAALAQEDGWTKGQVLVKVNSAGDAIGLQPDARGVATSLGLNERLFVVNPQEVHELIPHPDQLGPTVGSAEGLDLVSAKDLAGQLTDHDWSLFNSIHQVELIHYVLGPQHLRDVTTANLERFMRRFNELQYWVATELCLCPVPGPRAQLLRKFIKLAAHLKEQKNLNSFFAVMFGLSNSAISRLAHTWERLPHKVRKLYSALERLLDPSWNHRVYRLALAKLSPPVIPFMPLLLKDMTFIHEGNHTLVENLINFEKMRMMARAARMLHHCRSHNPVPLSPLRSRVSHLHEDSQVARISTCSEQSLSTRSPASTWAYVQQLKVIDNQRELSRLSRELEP
How it was run: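 Human EPAC1 residues 149–318, wild type and R279A mutant, expressed GST-tagged in E. coli BL21(DE3) in 15N or 15N/13C M9 medium. GST tag removed by thrombin; protein purified by glutathione and anion-exchange steps. Guanidinium HSQC spectra of apo or ligand-saturated protein recorded at 700 MHz and 306 K in 50 mM Tris, 50 mM NaCl, 1 mM DTT, pH 7.6. Ligand came from a DMSO-d6 stock, with matching DMSO-d6 added to apo and cAMP-bound controls.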

[2] = biological target: T1, Rap guanine nucleotide exchange factor 3 (Homo sapiens); experiment: Binding affinity to GST-tagged human EPAC1 CNBD (149 to 318 residues)expressed in Escherichia coli BL21 (DE3) assessed as induction Intermolecular NOEs peaks in PBC and BBR residues by 15N-NOESY-HSQC NMR spectroscopy
[3] = biological target: T1, Rap guanine nucleotide exchange factor 3 (Homo sapiens); experiment: Binding affinity to GST-tagged human EPAC1 CNBD (149 to 318 residues)expressed in Escherichia coli BL21 (DE3) assessed as compound binding to phosphate binding cassette region incubated for 30 mins by CHESPA method
[4] = biological target: T2, Rap guanine nucleotide exchange factor 3 (Homo sapiens, UniProt O95398); experiment: Binding affinity to GST-tagged human EPAC1 CNBD (149 to 318 residues) expressed in Escherichia coli BL21 (DE3) incubated for 30 mins by 8-NBD-cAMP based competitive fluorescence assay
T2 sequence (O95398 whole entry): T1 sequence (whole entry)

[5] = biological target: T1, Rap guanine nucleotide exchange factor 3 (Homo sapiens); experiment: Binding affinity to GST-tagged human EPAC1 CNBD (149 to 318 residues)expressed in Escherichia coli BL21 (DE3) assessed as compound binding to base binding region incubated for 30 mins by CHESPA method
[6] = biological target: T1, Rap guanine nucleotide exchange factor 3 (Homo sapiens); experiment: Binding affinity to GST-tagged human EPAC1 CNBD (149 to 318 residues)expressed in Escherichia coli BL21 (DE3) assessed as induction of conformational changes in compound by NOESY NMR spectroscopy
[7] = biological target: T1, Rap guanine nucleotide exchange factor 3 (Homo sapiens); experiment: Binding affinity to GST-tagged human EPAC1 CNBD (149 to 318 residues)expressed in Escherichia coli BL21 (DE3) assessed as induction of perturbation of allosteric network sites by CHESCA method
[8] = biological target: T1, Rap guanine nucleotide exchange factor 3 (Homo sapiens); experiment: Binding affinity to GST-tagged human EPAC1 CNBD (149 to 318 residues)expressed in Escherichia coli BL21 (DE3) by STD and guanidinium HSQC NMR analysis
[9] = biological target: T1, Rap guanine nucleotide exchange factor 3 (Homo sapiens); experiment: Binding affinity to GST-tagged human EPAC1 CNBD (149 to 318 residues)expressed in Escherichia coli BL21 (DE3) assessed as compound binding to cAMP-binding sites incubated for 30 mins by CHESPA method
[10] = biological target: Rap guanine nucleotide exchange factor 3 (Homo sapiens, UniProt O95398, L273W); experiment: Binding affinity to GST-tagged human EPAC1 L273W mutant expressed in Escherichia coli BL21 (DE3) incubated for 30 mins by 8-NBD-cAMP based competitive fluorescence assay
How it was run: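 Competitive displacement of 8-NBD-cAMP from the L273W mutant of the 149–318 construct, titrating ligand in Tris pH 7.6 buffer. […] Percent bound 8-NBD-cAMP was plotted against total ligand and fitted to a competitive-binding cubic solution to give Kd.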

[11] = biological target: T1, Rap guanine nucleotide exchange factor 3 (Homo sapiens); experiment: Binding affinity to GST-tagged human EPAC1 CNBD (149 to 318 residues) expressed in Escherichia coli BL21 (DE3) incubated for 30 mins by 1H,15N-HSQC NMR spectroscopy

Chain of Rap guanine nucleotide exchange factor 3 (Homo sapiens, UniProt O95398, L273W) (O95398 whole entry L273W): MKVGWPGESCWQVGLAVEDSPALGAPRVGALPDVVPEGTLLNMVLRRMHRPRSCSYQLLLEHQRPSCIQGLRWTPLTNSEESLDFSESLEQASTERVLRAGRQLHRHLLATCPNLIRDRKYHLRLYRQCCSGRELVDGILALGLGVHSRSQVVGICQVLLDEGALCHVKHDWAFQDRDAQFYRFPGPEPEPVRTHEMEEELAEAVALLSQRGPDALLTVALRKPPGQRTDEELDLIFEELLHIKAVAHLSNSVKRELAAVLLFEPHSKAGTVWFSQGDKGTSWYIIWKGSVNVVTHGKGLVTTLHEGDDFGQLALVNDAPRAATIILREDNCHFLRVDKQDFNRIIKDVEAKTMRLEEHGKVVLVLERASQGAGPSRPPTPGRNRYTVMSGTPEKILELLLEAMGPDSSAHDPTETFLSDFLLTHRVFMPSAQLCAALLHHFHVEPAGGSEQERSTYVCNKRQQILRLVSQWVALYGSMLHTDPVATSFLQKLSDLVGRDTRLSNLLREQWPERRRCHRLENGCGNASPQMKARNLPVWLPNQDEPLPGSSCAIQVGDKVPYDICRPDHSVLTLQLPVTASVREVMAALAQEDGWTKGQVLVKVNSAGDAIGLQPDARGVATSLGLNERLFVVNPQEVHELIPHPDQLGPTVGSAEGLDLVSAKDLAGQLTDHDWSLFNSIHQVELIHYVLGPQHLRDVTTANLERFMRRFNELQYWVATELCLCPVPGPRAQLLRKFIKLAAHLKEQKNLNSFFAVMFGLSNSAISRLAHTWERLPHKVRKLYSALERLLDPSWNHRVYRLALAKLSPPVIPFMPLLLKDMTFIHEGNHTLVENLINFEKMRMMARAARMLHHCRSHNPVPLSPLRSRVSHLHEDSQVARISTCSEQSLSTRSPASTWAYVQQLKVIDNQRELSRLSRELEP

SMILES: Nc1ncnc2c1ncn2[C@@H]1O[C@@H]2CO[P@@](O)(=S)O[C@H]2[C@H]1O
Activity [1]: Active

SMILES: COc1ccc(OC)c(S(=O)(=O)NC(=O)COc2ccc3ccccc3c2)c1
Activity [2]: Active

SMILES: COc1ccc(S(=O)(=O)NC(=O)COc2ccc3ccccc3c2)cc1OC
Activity [2]: Active

Activity [3]: Active | Kd [4]: 6.6 µM | Activity [5]: Active | Activity [7]: Active | Activity [8]: Active | Activity [9]: Active | Kd [10]: 4.9 µM | Activity [11]: Active | Activity [1]: Active
SMILES: Cc1ccc(S(=O)(=O)NC(=O)COc2ccc3ccccc3c2)c(C)c1
Activity [6]: Active | Activity [2]: Active

SMILES: COc1ccc(S(=O)(=O)NC(=O)COc2ccc3ccccc3c2)c(OC)c1
Activity [2]: Active
